ChEMBL document CHEMBL5385966, “Synthesis and biological evaluation of new naphthalimide-thiourea derivatives as potent antimicrobial agents active against multidrug-resistant Staphylococcus aureus and Mycobacterium tuberculosis” (RSC Med Chem, 2024)
≈ marks a conversion by molar mass, not a printed value. Calls of active or inactive are those of the source. The calls are words filed in the database; no cut-off is given here.

Assays:
[1] = test system: Mycolicibacterium fortuitum; assay: Antimycobacterial activity against Mycobacterium fortuitum ATCC 6841 assessed as bacterial growth inhibition incubated for 72 hrs by resazurin dye based broth microdilution method; type: functional, organism-based
Outline: (§1)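 Broth microdilution in Middlebrook 7H9 with 10% ADC-Tween-80 (0.2% glycerol, 0.05% Tween-80), inoculum ~10⁶ cfu/mL. Compounds came from 10 mg/mL DMSO stocks and were tested as two-fold serial dilutions at 37 °C, 7 days for M. tuberculosis H37Rv and 72 h for NTM. Growth was read visually with PrestoBlue resazurin dye; MIC was the lowest concentration preventing growth. Triplicate determinations, each in duplicate.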

Pseudomonas aeruginosa = assay: Antibacterial activity against Pseudomonas aeruginosa ATCC 27853 assessed as bacterial growth inhibition incubated for 16 to 18 hrs by CLSI based antibiotic susceptibility testing method; type: functional, organism-based; settings: time 16-18 hrs
Outline: (§2)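 Broth microdilution in cation-adjusted Mueller-Hinton broth. Compounds were tested at […], with levofloxacin as reference and medium-only controls. Plates were incubated at 37 °C for 16-18 h. MIC was the lowest concentration with no visible growth; three independent determinations, each in duplicate.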

[2] = test system: Mycobacteroides abscessus; assay: Antimycobacterial activity against Mycobacterium abscessus ATCC 19977 assessed as bacterial growth inhibition incubated for 72 hrs by resazurin dye based broth microdilution method; type: functional, organism-based; outline: as §1
[3] = test system: Mycobacterium tuberculosis; assay: Antimycobacterial activity against Mycobacterium tuberculosis H37Rv ATCC 27294 assessed as bacterial growth inhibition incubated for 7 days by resazurin dye based broth microdilution method; type: functional; settings: H37Rv ATCC 27294, 168 h, time 7 day; outline: as §1
Klebsiella pneumoniae = assay: Antibacterial activity against Klebsiella pneumoniae BAA 1705 assessed as bacterial growth inhibition incubated for 16 to 18 hrs by CLSI based antibiotic susceptibility testing method; type: functional, organism-based; settings: time 16-18 hrs; outline: as §2
Staphylococcus aureus = assay: Antibacterial activity against Staphylococcus aureus ATCC 29213 assessed as bacterial growth inhibition incubated for 16 to 18 hrs by CLSI based antibiotic susceptibility testing method; type: functional; settings: time 16-18 hrs; outline: as §2
Mycobacteroides chelonae = assay: Antimycobacterial activity against Mycobacteroides chelonae ATCC 35752 assessed as bacterial growth inhibition incubated for 72 hrs by resazurin dye based broth microdilution method; type: functional, organism-based; outline: as §1
Acinetobacter baumannii = assay: Antibacterial activity against Acinetobacter baumannii BAA 1605 assessed as bacterial growth inhibition incubated for 16 to 18 hrs by CLSI based antibiotic susceptibility testing method; type: functional, organism-based; settings: time 16-18 hrs; outline: as §2
Escherichia coli = assay: Antibacterial activity against Escherichia coli ATCC 25922 assessed as bacterial growth inhibition incubated for 16 to 18 hrs by CLSI based antibiotic susceptibility testing method; type: functional, organism-based; settings: time 16-18 hrs; outline: as §2

Structure (SMILES) | growth inhibition (GI) [1] | growth inhibition (GI) (Pseudomonas aeruginosa) | growth inhibition (GI) [2] | MIC [3] | growth inhibition (GI) (Klebsiella pneumoniae) | MIC (Staphylococcus aureus) | growth inhibition (GI) (Mycobacteroides chelonae) | growth inhibition (GI) (Acinetobacter baumannii) | growth inhibition (GI) (Escherichia coli)
Cc1ccc(NC(=S)N2CCN(C(=O)CCN3C(=O)c4cccc5cccc(c45)C3=O)CC2)cc1 | inactive | inactive | inactive | > 64 µg/mL | inactive | > 64 µg/mL | inactive | inactive | inactive
CCN=C(S)N1CCN(CCN2C(=O)c3cccc4cccc(c34)C2=O)CC1 | inactive | inactive | inactive | 64 µg/mL (≈ 161 µM) | inactive | > 64 µg/mL | inactive | inactive | inactive
O=C1c2cccc3cccc(c23)C(=O)N1CCN1CCN(C(=S)NC23CC4CC(CC(C4)C2)C3)CC1 | inactive | inactive | inactive | > 64 µg/mL | inactive | > 64 µg/mL | inactive | inactive | inactive
CCCCCCCNC(=S)N1CCN(CCN2C(=O)c3cccc4cccc(c34)C2=O)CC1 | inactive | inactive | inactive | 64 µg/mL (≈ 137 µM) | inactive | > 64 µg/mL | inactive | inactive | inactive
O=C1c2cccc3cccc(c23)C(=O)N1CCN1CCN(C(=S)Nc2cccc(Cl)c2)CC1 | inactive | inactive | inactive | > 64 µg/mL | inactive | > 64 µg/mL | inactive | inactive | inactive
COc1ccc(NC(=S)N2CCN(C(=O)CN3C(=O)c4cccc5cccc(c45)C3=O)CC2)cc1 | inactive | inactive | inactive | 64 µg/mL (≈ 131 µM) | inactive | > 64 µg/mL | inactive | inactive | inactive
O=C1c2cccc3cccc(c23)C(=O)N1CCN1CCN(C(=S)Nc2ccc(Cl)c(Cl)c2)CC1 | inactive | inactive | inactive | > 64 µg/mL | inactive | > 64 µg/mL | inactive | inactive | inactive
O=C1c2cccc3cccc(c23)C(=O)N1CCN1CCN(C(=S)Nc2cccnc2)CC1 | inactive | inactive | inactive | > 64 µg/mL | inactive | > 64 µg/mL | inactive | inactive | inactive
Cc1ccc(NC(=S)N2CCN(CCN3C(=O)c4cccc5cccc(c45)C3=O)CC2)cc1 | inactive | inactive | inactive | > 64 µg/mL | inactive | > 64 µg/mL | inactive | inactive | inactive
O=C1c2cccc3cccc(c23)C(=O)N1CCN1CCN(C(=S)NC2CC2)CC1 | inactive | inactive | inactive | > 64 µg/mL | inactive | > 64 µg/mL | inactive | inactive | inactive
